According to ChEMBL document CHEMBL3091377, “Small molecule fusion inhibitors: design, synthesis and biological evaluation of (Z)-3-(5-(3-benzyl-4-oxo-2-thioxothiazolidinylidene)methyl)-N-(3-carboxy-4-hydroxy)phenyl-2,5-dimethylpyrroles and related derivatives targeting HIV-1 gp41” (Bioorg Med Chem, 2013):
Active and inactive are the calls of the source. The calls are words filed in the database; no cut-off is given here.

Experiments:
[1] = Cytotoxicity against human MT2 cells after 4 days by XTT assay; assay type: cell-based
Summary of the method: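 XTT assay on MT-2 cells (5 × 10^5/mL mixed with equal volume of compound at graded concentrations). Incubated 4 days, then XTT (1 mg/mL) containing 0.02 µM phenazine methosulphate added. A450 read after 4 h; CC50 calculated as concentration giving 50% cytotoxicity.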

[2] = tested on: Human immunodeficiency virus 1; experiment: Antiviral activity against HIV1 3B infected in human MT2 cells assessed as inhibition of p24 antigen production after 4 days by ELISA; assay type: functional, organism-based; conditions: Human immunodeficiency virus 1, 3B, MT2, 96 h
Summary of the method: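 MT-2 cells (1 × 10^4) infected with HIV-1 IIIB at 100 TCID50 in RPMI 1640 with 10% serum (printed "PBS"), compound at graded concentrations overnight. Supernatant then replaced with compound-free medium. Day 4: supernatant lysed in equal volume 5% Triton X-100, p24 quantified by sandwich ELISA against recombinant p24 standard curve. Triplicate; EC50 from percent inhibition.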

[3] = Selectivity index, ratio of CC50 for human MT2 cells to EC50 for HIV1 3B; assay type: toxicity, cell-based; conditions: read-out: Ratio CC50/EC50
Summary of the method: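 Selectivity index calculated as CC50 (XTT, MT-2 cells, 4 days) divided by EC50 (p24 inhibition in HIV-1 IIIB-infected MT-2 cells).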

[4] = (§1) Inhibition of HIV-1 gp41-mediated 6-helix bundle formation after 30 mins by sandwich ELISA; set-up: species or system Human immunodeficiency virus 1
Summary of the method: (§2)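 Peptide N36 (2 µM) preincubated with compound at graded concentrations, 37 °C, 30 min. C34 (2 µM) then added and incubated a further 30 min at 37 °C. Mixture captured on wells coated with rabbit IgG against gp41 six-helix bundle (10 µg/mL); A450 read. Percent inhibition versus no-compound control; IC50 calculated; triplicate.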

[5] = tested on: Human immunodeficiency virus 1; experiment: Antiviral activity against enfuvirtide-resistant HIV-1 NL4-3 harboring gp41 (36G)V38A mutation infected in human MT2 cells assessed as inhibition of p24 antigen production after 4 days by ELISA; assay type: functional, organism-based
Summary of the method: (§3)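 1 × 10^4 MT-2 cells infected with virus (100 TCID50) in RPMI 1640 with 10% serum, with or without compound at graded concentrations, overnight. Supernatant then replaced with compound-free medium. Day 4 supernatant lysed with 5% Triton X-100. p24 quantified by HIVIG-capture sandwich ELISA with recombinant p24 standard curve, A450. IC50 by CalcuSyn, triplicate, mean ± SD.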

[6] = tested on: Human immunodeficiency virus 1; experiment: Antiviral activity against enfuvirtide-resistant HIV-1 NL4-3 harboring gp41 (36G)V38A/N42T mutation infected in human MT2 cells assessed as inhibition of p24 antigen production after 4 days by ELISA; assay type: functional, organism-based; summary of the method: as §3
[7] = tested on: Human immunodeficiency virus 1; experiment: Antiviral activity against enfuvirtide-sensitive HIV-1 NL4-3 harboring gp41 (36G)N42S mutation infected in human MT2 cells assessed as inhibition of p24 antigen production after 4 days by ELISA; assay type: functional, organism-based; summary of the method: as §3
[8] = tested on: Human immunodeficiency virus 1; experiment: Antiviral activity against enfuvirtide-resistant HIV-1 NL4-3 harboring gp41 (36G)V38E/N42S mutation infected in human MT2 cells assessed as inhibition of p24 antigen production after 4 days by ELISA; assay type: functional, organism-based; summary of the method: as §3
[9] = tested on: Human immunodeficiency virus 1; experiment: Antiviral activity against enfuvirtide-resistant HIV-1 NL4-3 harboring gp41 (36G)N42T/N43K mutation infected in human MT2 cells assessed as inhibition of p24 antigen production after 4 days by ELISA; assay type: functional, organism-based; summary of the method: as §3
[10] = tested on: Human immunodeficiency virus 1; experiment: Antiviral activity against enfuvirtide-resistant HIV-1 NL4-3 harboring gp41 (36G)V38A/N42D mutation infected in human MT2 cells assessed as inhibition of p24 antigen production after 4 days by ELISA; assay type: functional, organism-based; summary of the method: as §3
[11] = tested on: Human immunodeficiency virus 1; experiment: Ratio of IC50 for enfuvirtide-resistant HIV-1 NL4-3 harboring gp41 (36G)V38A mutation to IC50 for enfuvirtide-sensitive HIV-1 NL4-3 harboring gp41 (36G)N42S mutation; assay type: functional
Summary of the method: (§4)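 MT-2 cells (1 × 10^4) were infected overnight in RPMI 1640 with 100 TCID50 of the NL4-3 (36G) N42S or mutant strain, with graded compound. Medium was then replaced without compound. On day 4, supernatant was lysed in 5% Triton X-100 and p24 measured by HIVIG-capture ELISA (A450, recombinant p24 standard). IC50 was taken from triplicates, and the ratio was mutant IC50 over N42S IC50.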

[12] = tested on: Human immunodeficiency virus 1; experiment: Ratio of IC50 for enfuvirtide-resistant HIV-1 NL4-3 harboring gp41 (36G)V38E/N42S mutation to IC50 for enfuvirtide-sensitive HIV-1 NL4-3 harboring gp41 (36G)N42S mutation; assay type: functional; summary of the method: as §4
[13] = tested on: Human immunodeficiency virus 1; experiment: Ratio of IC50 for enfuvirtide-resistant HIV-1 NL4-3 harboring gp41 (36G)N42T/N43K mutation to IC50 for enfuvirtide-sensitive HIV-1 NL4-3 harboring gp41 (36G)N42S mutation; assay type: functional; summary of the method: as §4
[14] = tested on: Human immunodeficiency virus 1; experiment: Ratio of IC50 for enfuvirtide-resistant HIV-1 NL4-3 harboring gp41 (36G)V38A/N42T mutation to IC50 for enfuvirtide-sensitive HIV-1 NL4-3 harboring gp41 (36G)N42S mutation; assay type: functional; summary of the method: as §4
[15] = tested on: Human immunodeficiency virus 1; experiment: Ratio of IC50 for enfuvirtide-resistant HIV-1 NL4-3 harboring gp41 (36G)V38A/N42D mutation to IC50 for enfuvirtide-sensitive HIV-1 NL4-3 harboring gp41 (36G)N42S mutation; assay type: functional; summary of the method: as §4
[16] = tested on: Human immunodeficiency virus 1; experiment: as §1; summary of the method: as §2

Molecule Cc1cc(/C=C2\SC(=S)N(Cc3ccc(C(=O)O)cc3)C2=O)c(C)n1-c1ccc(O)c(C(=O)O)c1 has a CC50 at 96 h [1] of 105 µM, an EC50 [2] of 7.1 µM and a selectivity ratio [3] of 14.7. It also gave an IC50 [4] of 68 µM.

Molecule COC(=O)c1ccc(CN2C(=O)/C(=C/c3cc(C)n(-c4ccc(O)c(C(=O)O)c4)c3C)SC2=S)cc1 has an IC50 [5] of 4.85 µM, a CC50 at 96 h [1] of 36.9 µM and an EC50 [2] of 1.5 µM. For the same molecule, the IC50 [6] was 1.67 µM, the IC50 [7] was 2.01 µM and the selectivity ratio [3] was 24.6. The IC50 [8] was 2.75 µM, the IC50 [4] was 1.8 µM and the IC50 [9] was 2.3 µM. It also gave an IC50 [10] of 2.2 µM.

For Cc1cc(/C=C2\SC(=S)N(Cc3cccc(C(=O)O)c3)C2=O)c(C)n1-c1ccc(O)c(C(=O)O)c1, the CC50 at 96 h [1] was > 100 µM, the EC50 [2] was 12.1 µM and the selectivity ratio [3] was > 8.3. The IC50 [4] was 20.8 µM.

In the case of Cc1ccc(C)n1-c1ccc(O)c(C(=O)O)c1, the EC50 [2] is reported as 0.7 µM, the selectivity ratio [3] is reported as 191 and the IC50 [4] is reported as 37.4 µM.

For Cc1cc(/C=C2\SC(=S)N(Cc3ccc(C(F)(F)F)cc3)C2=O)c(C)n1-c1ccc(O)c(C(=O)O)c1, the CC50 at 96 h [1] was 45.9 µM, the EC50 [2] was 17.2 µM and the selectivity ratio [3] was 2.7. For the same molecule, the IC50 [4] was 18.8 µM.

With Cc1cc(/C=C2\SC(=S)N(Cc3ccccc3Br)C2=O)c(C)n1-c1ccc(O)c(C(=O)O)c1 the CC50 at 96 h [1] was 25.7 µM, the EC50 [2] was 41.1 µM and the selectivity ratio [3] was 0.6.

Molecule Cc1cc(/C=C2\SC(=S)N(Cc3cccc(Br)c3)C2=O)c(C)n1-c1ccc(O)c(C(=O)O)c1 has a CC50 at 96 h [1] of 48.2 µM, an EC50 [2] of 32.4 µM and a selectivity ratio [3] of 1.5. It also gave an IC50 [4] of 7.8 µM.

Cc1cc(/C=C2\SC(=S)N(Cc3ccc(Br)cc3)C2=O)c(C)n1-c1ccc(O)c(C(=O)O)c1 gave a CC50 at 96 h [1] of 94.4 µM, an EC50 [2] of 42.7 µM and a selectivity ratio [3] of 2.2. It also gave an IC50 [4] of 10.3 µM.

Cc1cc(/C=C2\SC(=S)N(Cc3ccccc3C(F)(F)F)C2=O)c(C)n1-c1ccc(O)c(C(=O)O)c1 gave a CC50 at 96 h [1] of 28.8 µM, an EC50 [2] of 29.1 µM and a selectivity ratio [3] of 1. The IC50 [4] was 22.6 µM.

For Cc1cc(/C=C2\SC(=S)N(Cc3ccccc3)C2=O)c(C)n1-c1ccc(Cl)c(C(=O)O)c1, the CC50 at 96 h [1] was 68.3 µM, the EC50 [2] was 19.1 µM and the selectivity ratio [3] was 3.6. The IC50 [4] was 34.3 µM.

With enfuvirtide the IC50 [5] was > 2 µM, the “Ratio IC50” value [11] was >20 and the “Ratio IC50” value [12] was >20. The IC50 [6] was 1.66 µM, the IC50 [7] was 0.077 µM and the “Ratio IC50” value [13] was >20. The “Ratio IC50” value [14] was >20, the IC50 [8] was > 2 µM and the “Ratio IC50” value [15] was >20. For the same molecule, the IC50 [9] was > 2 µM and the IC50 [10] was 1.54 µM.

With Cc1cc(/C=C2\SC(=S)N(Cc3ccc(C(C)(C)C)cc3)C2=O)c(C)n1-c1ccc(O)c(C(=O)O)c1 the IC50 [5] was 4.25 µM, the CC50 at 96 h [1] was 55.2 µM and the EC50 [2] was 0.9 µM. The IC50 [6] was 1.78 µM, the IC50 [7] was 0.473 µM and the selectivity ratio [3] was 61.3. For the same molecule, the IC50 [8] was 2.67 µM, the IC50 [4] was 2.6 µM and the IC50 [9] was 1.96 µM. It also gave an IC50 [10] of 2.02 µM.

Cc1cc(/C=C2\SC(=S)N(Cc3ccccc3)C2=O)c(C)n1-c1cccc(C(=O)O)c1 gave a CC50 at 96 h [1] of 83.4 µM, an EC50 [2] of 15.3 µM and a selectivity ratio [3] of 5.5. For the same molecule, the IC50 [4] was 45.7 µM.

Work on COc1ccc(CN2C(=O)/C(=C/c3cc(C)n(-c4ccc(O)c(C(=O)O)c4)c3C)SC2=S)cc1 yielded a CC50 at 96 h [1] of 75.3 µM, an EC50 [2] of 19.8 µM and a selectivity ratio [3] of 3.8. The IC50 [4] was 0.9 µM.

Cc1cc(/C=C2\SC(=S)N(Cc3ccccc3)C2=O)c(C)n1-c1ccc(O)c(C(=O)O)c1 gave a CC50 at 96 h [1] of 159 µM, an EC50 [2] of 3.2 µM and a selectivity ratio [3] of 50.2. It also gave an IC50 [4] of 11.9 µM.

COc1cccc(CN2C(=O)/C(=C/c3cc(C)n(-c4ccc(O)c(C(=O)O)c4)c3C)SC2=S)c1 gave a CC50 at 96 h [1] of 102 µM, an EC50 [2] of 23.5 µM and a selectivity ratio [3] of 4.4. For the same molecule, the IC50 [4] was 2.1 µM.

Work on Cc1cc(/C=C2\SC(=S)N(CCc3ccccc3)C2=O)c(C)n1-c1ccc(O)c(C(=O)O)c1 yielded a CC50 at 96 h [1] of 26 µM, an EC50 [2] of 6.2 µM and a selectivity ratio [3] of 4.2. It also gave an IC50 [4] of 12.5 µM.

With Cc1cc(/C=C2\SC(=S)N(Cc3cccc(C(F)(F)F)c3)C2=O)c(C)n1-c1ccc(O)c(C(=O)O)c1 the CC50 at 96 h [1] was 26.3 µM, the EC50 [2] was 3.9 µM and the selectivity ratio [3] was 6.7. The IC50 [4] was 9.2 µM.

In the case of Cc1cc(/C=C2\SC(=S)N(c3ccccc3)C2=O)c(C)n1-c1ccc(O)c(C(=O)O)c1, the CC50 at 96 h [1] is reported as > 100 µM, the EC50 [2] is reported as 35.6 µM and the selectivity ratio [3] is reported as > 2.8. The inhibition [16] was “inactive”.

Molecule COC(=O)c1cccc(CN2C(=O)/C(=C/c3cc(C)n(-c4ccc(O)c(C(=O)O)c4)c3C)SC2=S)c1 has an IC50 [5] of 1.74 µM, a CC50 at 96 h [1] of 38.5 µM and an EC50 [2] of 0.3 µM. The IC50 [6] was 2.82 µM, the IC50 [7] was 2.22 µM and the selectivity ratio [3] was 128. The IC50 [8] was 3.37 µM, the IC50 [4] was 1.8 µM and the IC50 [9] was 2.02 µM. The IC50 [10] was 0.725 µM.
